Screens (PubChem)
Shown are actives, neighbours in structure and some others; about 2.7% of the full set was active somewhere.
E-selectin induc: induces E-selectin expression in human endothelial cells. P16581. HUVEC E-selectin immunofluorescence imaging; normalized: neutral wells 0, TNF-alpha wells 100. activation, % at 7.58 µM. 260,000 compounds, 0.37% hits;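 active = mean E-selectin-positive cell signal at least 10% of the positive control, reached in at least 60% of replicates, without over 20% cell loss; inconclusive = no rule given, readout overlaps actives, possibly toxicity-flagged; inactive = the rest, including those meeting only one limit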
Target sequence (P16581 whole entry, looked up): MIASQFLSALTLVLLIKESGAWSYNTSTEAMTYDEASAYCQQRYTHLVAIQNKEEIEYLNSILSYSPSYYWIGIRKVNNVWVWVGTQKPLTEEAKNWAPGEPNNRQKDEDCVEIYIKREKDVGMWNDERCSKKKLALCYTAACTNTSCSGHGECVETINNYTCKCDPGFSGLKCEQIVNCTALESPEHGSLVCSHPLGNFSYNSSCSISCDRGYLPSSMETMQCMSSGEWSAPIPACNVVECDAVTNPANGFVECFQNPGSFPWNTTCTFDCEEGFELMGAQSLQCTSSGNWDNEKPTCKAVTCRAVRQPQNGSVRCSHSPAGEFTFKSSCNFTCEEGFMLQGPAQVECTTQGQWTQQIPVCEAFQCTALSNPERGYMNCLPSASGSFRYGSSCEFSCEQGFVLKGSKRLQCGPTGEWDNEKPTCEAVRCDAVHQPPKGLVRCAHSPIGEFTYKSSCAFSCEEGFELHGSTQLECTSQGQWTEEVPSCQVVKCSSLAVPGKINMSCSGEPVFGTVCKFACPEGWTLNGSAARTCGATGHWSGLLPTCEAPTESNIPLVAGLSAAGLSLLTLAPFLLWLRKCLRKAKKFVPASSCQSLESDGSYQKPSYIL
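Assay system: HUVEC, human umbilical vein endothelial cells / Amount: 3,000 HUVEC/well / Controls: TNF-alpha positive control, DMSO neutral control / Compound dosing: single concentration / Medium: EGM-2 over gelatin coat / Evaluation: percent E-selectin-positive cells / Signal: immunofluorescence imaging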
FGF22 binding: binders of recombinant human FGF22 by thermal shift; Q9HCT0; SYPRO orange fluorescence; percent of sucrose octasulfate shift, DMSO zero; 340,000 compounds, 1.5% hits; AID 651658; activity (Tm shift, normalised), % at 9.99 µM;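 active = mean Tm shift, scaled 0 neutral to 100 positive control, at about 1.3% or above, every replicate too, limit read from the data; inconclusive = no clear call, values can overlap the other calls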
F508del corr: CFTR F508del correction in bronchial cells | AID 720511 | 350,000 compounds, 0.36% hits | CFBE cells, YFP halide quenching; stimulated with forskolin plus potentiator P3; % fluorescence drop versus neutral controls | activity (quench increase), % at 7.58 µM;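 active = mean added fluorescence quench of at least 8% versus neutral control, with both replicates also reaching 8%; inconclusive = only one of the mean or replicate conditions met; inactive = mean below 8% and not both replicates reaching 8%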;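 note: cells transiently co-express mutant CFTR-F508del with the halide-sensitive YFP; corrector assay measuring rescue of mutant channel to the surface after 24 h compound exposure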
S100A4 MyoIIA: inhibitors of human S100A4 binding to myosin IIA peptide; AID 652163; 360,000 compounds, 0.14% hits; inhibition, % at 10.7 µM; S100A4/TAMRA-MyoIIA peptide fluorescence polarization; P26447;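 active = mean inhibition of at least 70% across replicates, with every replicate also reaching that level; inconclusive = mean inhibition reaches 70% but some replicates fall short; inactive = mean inhibition below 70%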
Target sequence (P26447 whole entry, looked up): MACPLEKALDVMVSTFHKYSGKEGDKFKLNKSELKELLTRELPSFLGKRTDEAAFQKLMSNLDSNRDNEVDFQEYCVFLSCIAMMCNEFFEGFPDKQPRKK
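Material: S100A4 monomer protein | Medium: HEPES pH 7.2 with CaCl2, KCl, NaCl, DTT, Triton | Reagent: Labelled myosin peptide probe, 5 nM | Doses: One dose per compound | Times: 5 min incubation before reading | Benchmarks: Neutral control DMSO, positive control TFP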
Env fusion inh: inhibitors of HIV Env-mediated cell fusion. HeLa-JRFL Env/CEM21 cell fusion, luciferase. inhibition, % at 12.3 µM. 360,000 compounds, 1.1% hits;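 active = mean replicate inhibition score of at least 50 and every replicate individually at or above 50; inconclusive = only one of the two criteria met; inactive = mean below 50 and not all replicates reaching 50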;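 note: 0% = plate neutral controls and 100% = maraviroc near 300 nM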
* = called active by the depositor; ? = inconclusive; nt = not tested or not shown; [ ] = another dose, or the depositor's remark.

SMILES	E-selectin induc	FGF22 binding	F508del corr	S100A4 MyoIIA	Env fusion inh
Cc1ccc(-n2nc(C)c(/C=N/NC(=O)c3cccnc3)c2Cl)cc1	0.0	0.1	2.9	-1.8	-0.8
C=C(C)CN(CC)c1nc(N)c2c(N)nc3c(c2c1C#N)CC(=O)N3C12CC3CC(CC(C3)C1)C2	nt	nt	nt	nt	79.6*
COCC#Cc1ccc2c(c1)O[C@H](CN(C)S(=O)(=O)c1cccc(OC)c1)[C@H](C)CN([C@H](C)CO)S2(=O)=O	-0.3	-0.1	nt	-12.6	7.2[16.7 µM]
CC1CCCC(NC(=O)COC(=O)CCC(=O)c2ccc(F)cc2)C1C (configuration not stated)	-0.1	44.3*	1.8	-3.9	-23.0
C[C@@H]1CCCCO[C@@H](CN(C)CC2CCCCC2)[C@H](C)CN([C@H](C)CO)C(=O)c2cc(NC(=O)c3ccccc3)ccc2O1	-0.1	0.6	2.1	5.6	66.9*[16.7 µM]
CO[C@@H]1CN(C)C(=O)c2cc(NC(=O)c3cnccn3)ccc2OC[C@H](C)N(C)C[C@H]1C	-0.1	0.0	-1.4	-23.0	-9.4[16.7 µM]
Cc1cc(NC(=S)N(Cc2ccc(Cl)cc2)Cc2ccc(C(=O)O)cc2)ccc1Cl	nt	43.7*	-2.6	2.1	9.1
Clc1ccc(OCCN2CCN(c3ncnc4sccc34)CC2)cc1	nt	nt	nt	nt	98.8*
COc1ccc(CC(=O)NC(C)c2nnc(SCC(=O)Nc3cc(C)ccc3OC)n2C)cc1 (configuration not stated)	nt	1.6*	2.2	5.4	6.1
C[C@H](CO)N1C[C@H](C)[C@H](CN(C)Cc2ccc3c(c2)OCO3)Oc2ccc(NC(=O)Nc3ccc(F)cc3)cc2C1=O	-3.0	-0.4	1.5	3.6	nt
COc1ccccc1C#Cc1ccc2c(c1)O[C@H](CN(C)C)[C@@H](C)CN([C@H](C)CO)S2(=O)=O	0.0	0.0	-2.9	0.8	5.2[16.7 µM]
COc1ccc(Cl)cc1C(=O)NNC(=O)CSc1nncn1C	0.3	43.2*	-3.4	-0.7	nt
COc1ccc2c3c([nH]c2c1)[C@H](CO)N(C(=O)c1ccccn1)CC31CCN(C(=O)C2CCC2)CC1	-0.3	-0.3	2.4	-34.6	nt
CCNS(=O)(=O)c1ccc(NC(=S)NCC2CCCO2)cc1 (configuration not stated)	-0.8	43.2*	3.2	0.9	15.4
CCOC(=O)c1ccccc1NS(=O)(=O)c1ccc(OCC)cc1	nt	nt	nt	nt	62.8*
CCCCNC(=O)c1onc(CSc2ccccc2F)c1C(=O)O	-0.1	0.0	-1.7	-0.1	-33.2
C[C@@H]1CCCCO[C@@H](CN(C)C(=O)Nc2cccc3ccccc23)[C@H](C)CN([C@H](C)CO)C(=O)c2cc(NS(=O)(=O)c3ccc(F)cc3)ccc2O1	0.0	nt	1.2	-2.6	11.6[16.7 µM]
COc1cc(C(=O)Nc2ccccc2C(=O)Nc2ccccn2)cc(OC)c1OC	nt	0.0	12.7*	-0.4	-58.2
C[C@@H]1CN([C@H](C)CO)C(=O)c2cc(C#CCN(C)C)cnc2O[C@@H]1CN(C)Cc1ccc2c(c1)OCO2	0.4	0.0	-0.3	-2.6	0.9[16.7 µM]
CCCNC(=O)N(C)C[C@@H]1Oc2cc(-c3cccnc3)ccc2S(=O)(=O)N([C@@H](C)CO)C[C@H]1C	0.2	0.6	1.2	-4.1	-2.0[16.7 µM]
CC(=O)N(c1cc(C)ccc1C)c1ccccc1[N+](=O)[O-]	0.3	43.0*	3.4	-0.4	0.5
Cc1ccn2c(=O)nc(SCC(=O)N3CCCc4ccccc43)nc2c1	nt	-0.4	-5.2	-2.3	-32.5
Cc1ccc(/C=N/NC(=O)Cn2cnc3ccccc32)cc1	3.6	0.1	0.6	-2.0	-1.0
CCOC(=O)C1CCCN(C2=NC(=O)/C(=C/c3ccc(N(C)C)cc3)S2)C1 (configuration not stated)	0.0	1.9*	0.5	-9.0	12.2
CC(C)C[C@@]12C(=O)N(c3cccc(F)c3)C(=O)N1[C@H](c1ccc(Br)cc1)[C@@H]1C(=O)N(C(C)(C)C)C(=O)[C@@H]12	-0.2	nt	1.2	nt	68.9*
SMILES	E-selectin induc	FGF22 binding	F508del corr	S100A4 MyoIIA	Env fusion inh
CC(C)C(C)NC(=O)COc1ccc([N+](=O)[O-])cc1Cl (configuration not stated)	nt	-0.3	-1.8	-3.9	0.5
O=C(NNC(=O)c1ccncc1)Nc1ccc(Cl)cc1	-1.9	0.0	8.2*	-3.8	-10.2
CCC(=O)N1[C@@H]2c3ccc(-c4ccncc4)c(=O)n3C[C@H]1[C@H](CO)[C@H]2C(=O)NC1Cc2ccccc2C1	0.0	-0.3	nt	154.3*	-11.1[16.7 µM]
CCOc1cccc(C(=O)NC(=S)Nc2ccc(Cl)cc2C(=O)O)c1	6.7	43.5*	0.8	4.8	7.4
CO[C@H]1CN(C)C(=O)c2cc(NC(=O)C3CC3)ccc2OC[C@@H](C)N(CCC(F)(F)F)C[C@H]1C	0.6	0.0	2.6	-28.8	-7.6[16.7 µM]
C[C@@H]1CN([C@@H](C)CO)C(=O)c2cc(NS(=O)(=O)c3ccc(Cl)cc3)ccc2O[C@@H]1CN(C)C(=O)Nc1ccc(C(F)(F)F)cc1	1.0	nt	0.2	nt	3.6[16.7 µM]
C[C@@H]1CN([C@@H](C)CO)C(=O)c2cc(NC(=O)CCCN(C)C)ccc2O[C@H]1CN(C)C(=O)NC1CCCCC1	-0.1	nt	-0.5	18.5	14.1[16.7 µM]
Cc1ccc(S(=O)(=O)N2C[C@@H]3CCCC[C@@H]3[C@@H](C)[C@H]2c2cn(Cc3ccccc3)c3ccccc23)cc1	0.1	0.0	-0.2	-4.4	62.9*
C[C@H](CO)N1C[C@H](C)[C@H](CN(C)S(=O)(=O)c2ccc(C#N)cc2)Oc2ncc(-c3ccc(F)cc3)cc2C1=O	-0.2	-0.2	-1.0	4.4	26.8[16.7 µM]
N#CCC(=O)N/N=C/c1ccccc1Cl	-0.1	43.7*	-1.6	-0.6	-23.2
CCS(=O)(=O)N1N=C(c2cccc(NS(C)(=O)=O)c2)CC1c1ccccc1 (configuration not stated)	nt	-0.4	-0.4	-50.0	-8.9
CCCOc1ccc(N2C(=O)CC(N(CCOC34CC5CC(CC(C5)C3)C4)C(C)=O)C2=O)cc1 (configuration not stated)	1.3	0.2	0.1	-2.2	57.1*
